IC50 and Toxicity ratio data for 11 molecules are collected here from ChEMBL document CHEMBL1129062, “6- and 7-substituted 2-[2'-(dimethylamino)ethyl]-1,2-dihydro-3H-dibenz[de,h] isoquinoline-1,3-diones: synthesis, nucleophilic displacements, antitumor activity, and quantitative structure-activity relationships” (J Med Chem, 1996).

For one data set, the system named is UACC-375. Put plainly: Inhibitory activity against […] cell line. It is filed as functional, cell-based. The following applies: Homo sapiens.
The subject of data set [1] is L1210. Briefly: Inhibitory activity against sensitive L1210 cell lines. It is filed as functional, cell-based. Conditions: Mus musculus.
Data set [2] concerns L1210. Put plainly: Inhibitory activity against resistant murine leukemia L1210 cell lines. It is filed as functional, cell-based. The following applies: Mus musculus.
The next data set concerns OVCAR-3. Put plainly: Inhibitory activity against OVCAR-3 cell line. The following applies: Homo sapiens. It is filed as functional, cell-based.
The species entered for the next data set is Rattus norvegicus. Briefly: Cardiotoxicity by a neonatal rat heart myocyte assay. It is filed as toxicity. In short, it runs like this:
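Neonatal rat heart myocytes exposed to drug for 1 h. Read-out is the ATP/protein ratio relative to untreated control myocytes. IC50 is the 1-h concentration that reduces this ratio to 50% of control.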

The next data set deals with Tumor cell line. Put plainly: An average for IC50 values in the two solid tumor cell lines. The data set is classed as functional, cell-based.
The nature of data set [3]: Toxicity ratio determined by the quotient of IC50 values in the myocytes divided by the average value in the three tumor lines. It is filed as functional. In short, it runs like this: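 Ratio is the myocyte cardiotoxicity IC50 (1-h exposure, ATP/protein ratio versus untreated myocytes) divided by the mean IC50 in sensitive L1210 and the two human tumor lines, measured with continuous exposure.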

Data set [4] in a line: An average for IC50 values in the two solid tumor cell lines and sensitive L1210 leukemia cell line. The data set is classed as functional, cell-based.

For the molecule `CN(C)CCN1C(=O)c2cccc3c(O)c4ccccc4c(c23)C1=O`, the half-inhibitory concentration (IC50) – broadly, the concentration that inhibits the measured activity by half – was 6130 nM in the data set with UACC-375; 472 nM in the data set with L1210 [1]; 212 nM in the data set with L1210 [2]; 1180 nM in the data set with OVCAR-3; greater than 24100 nM in the data set listed under Rattus norvegicus; 3660 nM in the data set on Tumor cell line. This molecule had an IC50 in data set [4] of 2590 nM. The Toxicity ratio in data set [3] is greater than 9.

Regarding `CN(C)CCNc1c2ccccc2c2c3c(cccc13)C(=O)N(CCN(C)C)C2=O`, the IC50 came out at 839 nM in the data set on UACC-375; 524 nM in the data set on L1210 [1]; 524 nM with L1210 [2]; 2880 nM in the data set with OVCAR-3; 291000 nM in the data set listed under Rattus norvegicus; 1860 nM in the data set with Tumor cell line. This molecule registered an IC50 in data set [4] of 1420 nM. Further, the Toxicity ratio in data set [3] is 205.

On to `CNCCN1C(=O)c2ccc(Cl)c3cc4ccccc4c(c23)C1=O`, for which the IC50 is 5330 nM in the data set on UACC-375; 53 nM with L1210 [1]; 53 nM in the data set on L1210 [2]; 267 nM in the data set on OVCAR-3; 7600 nM in the data set filed under Rattus norvegicus; 2800 nM with Tumor cell line. This molecule came in with an IC50 in data set [4] of 1880 nM. The Toxicity ratio in data set [3] was determined as 4.

Turning to `CN(C)CCN1C(=O)c2cccc3c(Cl)c4ccccc4c(c23)C1=O`, the IC50 in the data set with UACC-375 stood at 514 nM; in the data set with L1210 [1], 154 nM; in the data set with L1210 [2], 206 nM; with OVCAR-3 it was 386 nM; in the data set listed under Rattus norvegicus it was 10800 nM; in the data set with Tumor cell line, 450 nM. The midpoint of inhibition in data set [4], the IC50, lay at 351 nM. Also, the Toxicity ratio in data set [3] is given as 31.

In the case of `CN(C)CCN1C(=O)c2ccc(N)c3cc4ccccc4c(c23)C1=O`, the IC50 in the data set listed under Rattus norvegicus was 1490 nM; with Tumor cell line, 109 nM; in data set [4], 74 nM. Further, the Toxicity ratio in data set [3] was 20.

As for `CC(=O)Nc1ccc2c3c(c4ccccc4cc13)C(=O)N(CCN(C)C)C2=O`, the IC50 with UACC-375 was determined as 7290 nM; in the data set on L1210 [1], 486 nM; in the data set on L1210 [2] it was 729 nM; with OVCAR-3, 6080 nM; in the data set filed under Rattus norvegicus, 12900 nM; in the data set on Tumor cell line it was 6680 nM. Also, the 50% inhibitory concentration (IC50) in data set [4] was found to be 4620 nM. Besides, in data set [3], the Toxicity ratio is given as 2.8.

On to `CN(C)CCN1C(=O)c2ccc(NCCO)c3cc4ccccc4c(c23)C1=O`, for which the IC50 turned out to be 48 nM in the data set with UACC-375; 6 nM with L1210 [1]; 48 nM in the data set on L1210 [2]; 19 nM in the data set on OVCAR-3; 1210 nM in the data set filed under Rattus norvegicus; 34 nM in the data set on Tumor cell line. For the same molecule, in data set [4], the IC50 was found to be 24 nM. Moreover, the Toxicity ratio in data set [3] is on record as 50.

For the molecule `Cc1c2ccccc2c2c3c(cccc13)C(=O)N(CCN(C)C)C2=O`, the IC50 was 42 nM in the data set on UACC-375; 34 nM in the data set on L1210 [1]; 70 nM with L1210 [2]; 28 nM in the data set on OVCAR-3; 1680 nM in the data set filed under Rattus norvegicus; 35 nM with Tumor cell line. In data set [4], this molecule displayed a half-inhibitory concentration (IC50) of 35 nM. For the same molecule, the Toxicity ratio in data set [3] is 49.

As for `CSc1c2ccccc2c2c3c(cccc13)C(=O)N(CCN(C)C)C2=O`, the IC50 in the data set with UACC-375 was 1380 nM; with L1210 [1] it was 6250 nM; in the data set on L1210 [2] it was 1220 nM; with OVCAR-3 it was 750 nM; in the data set filed under Rattus norvegicus, greater than 50000 nM; with Tumor cell line, 1060 nM. Also, the IC50 in data set [4] worked out at 2790 nM. Further, the Toxicity ratio in data set [3] is greater than 18.

Take `CC(=O)Nc1c2ccccc2c2c3c(cccc13)C(=O)N(CCN(C)C)C2=O`: the IC50 was 730 nM in the data set on UACC-375; 487 nM with L1210 [1]; 487 nM with L1210 [2]; 730 nM in the data set on OVCAR-3; greater than 23600 nM in the data set listed under Rattus norvegicus; 730 nM in the data set with Tumor cell line. Further, inhibition in data set [4] was half-maximal at 649 nM (IC50). In addition, in data set [3], the Toxicity ratio is given as greater than 36.

Take `CN(C)CCNc1ccc2c3c(c4cccc(Cl)c4cc13)C(=O)N(CCN(C)C)C2=O`: the IC50 is 29 nM in the data set with UACC-375; 2.9 nM in the data set on L1210 [1]; 6.8 nM with L1210 [2]; 176 nM in the data set on OVCAR-3; 3230 nM in the data set filed under Rattus norvegicus; 103 nM in the data set on Tumor cell line. Moreover, the IC50 in data set [4] worked out at 69 nM. The Toxicity ratio in data set [3] is on record as 47.
